Rows were chosen to be rich in hits. Some 3.4% of all compounds tested hit in one or more screens of this group.
SIRT5 block: inhibitors of human sirtuin-5 desuccinylase; Q9NXA8; Purified SirT5, succinyl-peptide AMC, trypsin-coupled fluorescence; inhibition, % at 15 µM; hit rate 1.1% among 330,000; AID 652115; in the data active = inhibition above about 15%
ERAP1 inh: ERAP1 (human) enzyme inhibition; Q9NZ08; recombinant ERAP1, Leu-AMC fluorescence, 60 min; inhibition, % at 10.7 µM; hit rate 0.15% among 340,000; AID 652197;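 active = mean replicate inhibition of at least 30%, or all replicates individually reaching that 30% level; inactive = mean below 30% and not every replicate reaching it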;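 note: 0% = neutral control wells and 100% = L-leucinethiol positive control wells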
E-sel inducer: E-selectin induction on HUVECs; P16581; HUVEC E-selectin immunofluorescence imaging; normalized: neutral wells 0, TNF-alpha wells 100; activation, % at 7.58 µM; hit rate 0.37% among 260,000; AID 686992;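 active = mean E-selectin-positive cell signal at least 10% of the positive control, reached in at least 60% of replicates, without over 20% cell loss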
Target sequence (P16581 whole entry, looked up): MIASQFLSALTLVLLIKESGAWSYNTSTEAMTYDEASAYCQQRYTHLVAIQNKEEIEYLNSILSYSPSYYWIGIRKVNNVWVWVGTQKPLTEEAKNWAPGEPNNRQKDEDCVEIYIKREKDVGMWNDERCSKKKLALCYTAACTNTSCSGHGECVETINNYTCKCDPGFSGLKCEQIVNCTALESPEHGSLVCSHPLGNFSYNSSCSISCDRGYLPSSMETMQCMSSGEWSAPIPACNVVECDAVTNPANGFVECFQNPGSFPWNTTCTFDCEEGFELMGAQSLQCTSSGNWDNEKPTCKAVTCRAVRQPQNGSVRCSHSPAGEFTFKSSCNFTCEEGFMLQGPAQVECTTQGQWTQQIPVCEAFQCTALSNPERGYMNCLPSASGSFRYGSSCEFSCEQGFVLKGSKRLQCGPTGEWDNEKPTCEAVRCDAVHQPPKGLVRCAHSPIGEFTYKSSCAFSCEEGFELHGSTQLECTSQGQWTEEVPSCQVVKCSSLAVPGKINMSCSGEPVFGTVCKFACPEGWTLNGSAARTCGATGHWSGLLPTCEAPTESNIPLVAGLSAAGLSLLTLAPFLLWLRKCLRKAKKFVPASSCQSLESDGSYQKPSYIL
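Test system: HUVEC | Signal: Immunofluorescence imaging | Read-out: Percent E-selectin-positive cells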
Ecoli rRNA inh: inhibits bacterial ribosomal RNA function over humanized ribosomes | GFP signal change (wild-type ribosome), % (concentration not given with the values) | hit rate 1.6% among 350,000 | E. coli WT GFP vs humanized-ribosome RFP mutants, fluorescence, 24 h; hits give low values; DMSO median 0, no signal -100;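 active = significant combined selectivity score with lowered wild-type GFP, culture density cut under 30%, mutant RFP and density less affected; inactive = any of these conditions unmet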
AF4-AF9 inh: blocks AF4 peptide binding to human AF9; hit rate 0.47% among 350,000; P42568; inhibition, % at 10 µM; AlphaScreen, biotin-AF4 peptide binding to FLAG-AF9;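 active = every replicate reaching a set inhibition limit, whatever the replicate mean, cut at about 25% in these data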;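 note: 0% = plate neutral control median and 100% = total signal loss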
S100A4 MyoIIA: inhibitors of human S100A4 binding to myosin IIA peptide | P26447 | S100A4/TAMRA-MyoIIA peptide fluorescence polarization | inhibition, % at 10.7 µM | hit rate 0.14% among 360,000;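 active = mean inhibition of at least 70% across replicates, with every replicate also reaching that level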
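assay system = human S100A4 monomer with TAMRA-labelled myosin IIA peptide | also added = labelled myosin peptide probe, 5 nM | incubation = 5 min between mix addition and reading | control set = DMSO and TFP controls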
* = called active by the depositor; . = no result given.

SMILES | SIRT5 block | ERAP1 inh | E-sel inducer | Ecoli rRNA inh | AF4-AF9 inh | S100A4 MyoIIA
Nc1ccc(S(=O)(=O)Nc2nccs2)cc1N=Nc1ccccc1[N+](=O)[O-] | 8.6 | 2.3 | 0.2 | -20.4* | 1.1 | 6.8
Cc1ccc(C=Nc2ccc(N(C)C)cc2)o1 | -1.9 | 0.5 | . | 2.8 | 58.5* | -6.4
CCCNC(=O)c1cc2c(c(-c3cccc(-c4cccc(OC)c4)c3)n1)[C@H](CCO)N([S@@](=O)C(C)(C)C)C2 | 17.8* | 0.3 | 0.0 | -3.4 | -0.7 | -36.5
CC(C)C#Cc1cnc2c(c1)C(=O)N([C@@H](C)CO)C[C@H](C)[C@@H](CN(C)C(=O)Cc1ccccn1)O2 | 16.9* | 6.6 | 0.3 | -0.2 | -13.0 | -1.4
c1ccc(CNCCCNCCCCNCCCNCc2ccccc2)cc1 | -2.7 | 5.0 | 5.3 | 11.3 | 25.5* | -11.0
COc1ccccc1CCC(=O)N1CCC(n2nccc2NC(=O)CC(C)C)CC1 | -2.8 | 0.6 | -0.1 | 3.2 | -5.1 | 1.2
CNC(=O)C[C@H]1CC[C@H]2[C@@H](COc3ccc(NC(=O)Nc4ccccc4OC)cc3C(=O)N2C)O1 | 3.3 | 0.6 | -0.1 | -0.2 | -0.5 | 13.3
COc1ccc2c3c([nH]c2c1)[C@H](CO)N(Cc1ccccc1OC)CC31CN(S(=O)(=O)c2ccccc2)C1 | -2.8 | 1.2 | -0.4 | -3.1 | 1.3 | -22.3
Cc1cc(C)nc(NC(N)=NCCc2ccccc2)n1 | . | -9.5 | -0.1 | -6.7 | -1.5 | 0.4
C[C@@H]1CN([C@H](C)CO)C(=O)Cc2cc(NC(=O)c3ccncc3)ccc2O[C@@H]1CN(C)S(=O)(=O)c1cccs1 | -3.3 | 0.8 | . | -0.5 | -1.3 | -8.1
COc1cccc(CN2[C@@H](CO)[C@@H](c3ccccc3)C23CN(C(=O)C2CCOCC2)C3)c1 | -0.7 | -2.0 | -0.3 | 1.7 | -1.4 | -4.3
CCCNC(=O)N1C[C@H]2[C@@H](c3ccccc31)[C@H](CO)N2C(=O)CN1CCOCC1 | -0.2 | . | -0.1 | 4.2 | . | .
C[C@H]1CN([C@@H](C)CO)C(=O)c2c(c3ccccc3n2C)-c2ccccc2CO[C@@H]1CN(C)Cc1cccc2c1OCCCO2 | 19.4* | -1.2 | . | . | 9.2 | -2.0
CCCc1ccc(OCc2ccc(C(=O)NN)o2)c(OC)c1 | -2.2 | 1.7 | 0.8 | -21.8 | 1.3 | -9.0
O=c1c2cc(Br)ccc2[nH]c(=S)n1Cc1ccccn1 | . | 7.0 | . | 1.3 | 2.9 | 0.1
O=C(Nc1cc(F)ccc1F)N1CC(=O)N2[C@H](CO)[C@@H](c3ccc(C#CC4CCCC4)cc3)[C@@H]2C1 | 3.5 | 0.9 | 0.4 | -6.0 | 5.8 | 7.1
O=C(O)C1CCC(Cn2c(SCc3cc(=O)n4cc(Br)ccc4n3)nc3ccsc3c2=O)CC1 (centres undefined) | 16.7* | -27.8 | -0.1 | -25.9 | 1.4 | 4.2
CCn1c(/C=C\c2ccccc2C)nc2ccccc2c1=O | -5.3 | 0.5 | -0.1 | -17.9 | 31.2* | -1.9
O=C(O)c1cc(-c2ccc(/C=C3\NC(=O)N(c4ccc(Cl)cc4)C3=O)o2)ccc1Cl | 19.9* | 5.0 | . | -0.6 | 2.7 | 1.3
C[C@@H]1CN([C@@H](C)CO)C(=O)c2cccc(NC(=O)c3ccc(-c4nccs4)cc3)c2O[C@@H]1CN(C)CC1CC1 | 3.2 | 1.4 | 0.0 | -0.1 | 2.1 | -6.1
COCC(=O)Nc1cc(Cl)ccc1C | -4.7 | 5.4 | . | 11.9 | -0.8 | 4.3
Cc1cccc(CN2CCN(C3CN(Cc4cn(Cc5ccc(Cl)cc5)nn4)S(=O)(=O)C3)CC2)c1 (centres undefined) | -5.6 | . | 3.6 | -25.5* | 2.5 | -1.9
O=C(c1cnccn1)N1CC[C@@H]2[C@H]1c1cc(C#Cc3cccnc3)ccc1N[C@@H]2CO | 4.7 | 1.7 | 0.6 | -5.4 | -4.8 | 3.6
O=C(NCCCc1ccccc1)C1CCC(=O)N(Cc2ccc(Cl)cc2)C1 (centres undefined) | -2.9 | 0.4 | . | -4.6 | -2.0 | -3.1
C/C=C/c1cnc2c(c1)C(=O)N([C@H](C)CO)C[C@@H](C)[C@@H](CN(C)C(=O)NCCC)O2 | 0.0 | 2.6 | 0.3 | 6.5 | -0.1 | 2.7
Cc1cc(N2C(=O)C(O)=C(C(=O)c3cc4ccccc4o3)C2c2ccc(Br)cc2)no1 (centres undefined) | 25.1* | 4.8 | . | -8.7 | 3.2 | 5.9

Compound activity: PubChem BioAssay, Broad Institute
